Results published in ChEMBL document CHEMBL1124538, “Mono and bis(bioreductive) alkylating agents: synthesis and antitumor activities in a B16 melanoma model” (J Med Chem, 1989).
Values joined by “and” are separate entries in the source; they are usually repeats but may differ in a detail not shown here. Identical values can stand only once.

Columns and labels:
Mus musculus [1] = assay: (§1) Antitumor efficacy against subcutaneously implanted B16 melanoma tumor in BDF1 hybrid mice, administered intraperitoneally with 10 mg/kg of compound; assay type: functional
In short: (§2)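 Female BDF1 mice received 0.5 mL B16 tumor brei sc into the shaved dorsoscapular area; the brei was a 1:10 w/v dilution in HBSS from tumor passaged sc in C57BL/6 mice. Dosing was ip for 9 consecutive days once the tumor was palpable, in saline, 0.3% Klucel or 0.33% Klucel/NaHCO3. Mice were observed daily for up to 120 days. %T/C is median survival treated/control (NCI Instruction 14); active if ≥140.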

B16 [2] = assay: (§3) Percent B16 melanoma growth inhibition at dose 10 mg/kg in mice; assay type: functional, Mus musculus; conditions: for inhibition in vivo at 10 mg/kg: Mus musculus, B16, dose 10 mg/kg; for Inhibition: dose 10 mg/kg
In short: (§4)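 B16 brei (1:10 w/v in HBSS, 0.5 mL) was implanted sc into female BDF1 mice. Mice got ip doses for 9 consecutive days after the tumor became palpable, in saline, 0.3% Klucel or 0.33% Klucel/NaHCO3. Serial tumor diameters were measured. Inhibition = 100 − [(change in average tumor diameter, treated/control) × 100]; active if ≥25%.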

B16 [3] = assay: Percent B16 melanoma growth inhibition at dose 20 mg/kg in mice; assay type: functional, Mus musculus; conditions: for inhibition in vivo at 20 mg/kg: Mus musculus, B16, dose 20 mg/kg; in short: as §4
Mus musculus [4] = assay: Antitumor efficacy against subcutaneously implanted B16 melanoma tumor in BDF1 hybrid mice, administered intraperitoneally with 20 mg/kg of compound; assay type: functional; in short: as §2
Mus musculus [5] = assay: as §3; assay type: functional; conditions: B16, dose 10 mg/kg; in short: as §4
B16 [6] = assay: Percent B16 melanoma growth inhibition at dose 4 mg/kg in mice; assay type: functional; conditions: Mus musculus; in short: as §4
Mus musculus [7] = assay: Compound was tested for increase in life span of P388 leukemia bearing mice at dose of 10 mg/Kg; Did nto increase significantly; assay type: functional, organism-based
Mus musculus [8] = assay: Compound was tested for increase in life span of P388 leukemia bearing mice at dose of 20 mg/Kg; Showed Toxicity, and weight loss; assay type: organism-based; conditions: in vivo
Mus musculus [9] = assay: Compound was tested for increase in life span of P388 leukemia bearing mice at dose of 40 mg/Kg; Showed Toxicity, and weight loss; assay type: organism-based; conditions: in vivo
Mus musculus [10] = assay: Compound was tested for increase in life span of P388 leukemia bearing mice at dose of 5 mg/Kg; Did nto increase significantly; assay type: functional, organism-based
Mus musculus [11] = assay: Antitumor efficacy against subcutaneously implanted B16 melanoma tumor in BDF1 hybrid mice, administered intraperitoneally with 4 mg/kg of compound; assay type: functional; in short: as §2
B16 [12] = assay: as §1; assay type: functional, Mus musculus; in short: as §2

SMILES | T/C (Mus musculus [1]) | inhibition in vivo at 10 mg/kg (B16 [2]) | inhibition in vivo at 20 mg/kg (B16 [3]) | other results
O=C1C=C(CCC2=CC(=O)C(CBr)=CC2=O)C(=O)C=C1CBr | 102% | 16% |  | 
O=C1C=C(COC(=O)CCC(=O)O)C(=O)C(COC(=O)CCC(=O)O)=C1 |  |  | 23% | Inhibition (B16 [3]; dose 20 mg/kg): 29%; T/C (Mus musculus [4]; 20 mg/kg): 110% and 130%
O=C1C=C(CBr)C(=O)C=C1CBr |  | 20% |  | T/C (Mus musculus [1]; 10 mg/kg): 140% and 118%; Inhibition (B16 [2]): 30%
O=C1C=C(CBr)C(=O)C(CBr)=C1 | 105% | 24% |  | 
CC(=O)OCC1=CC(=O)C=C(COC(C)=O)C1=O | 100% | 13% |  | 
COC1=CC(=O)C(COC(C)=O)=CC1=O | 110% | 0% |  | 
O=C(O)CCC(=O)OCC1=CC(=O)C(COC(=O)CCC(=O)O)=CC1=O |  | 38% |  | T/C (Mus musculus [1]; 10 mg/kg): 115% and 111%; Inhibition (B16 [2]): 19%
CC(=O)OCC1=CC(=O)C(CCC2=CC(=O)C(COC(C)=O)=CC2=O)=CC1=O | 129% | 16% |  | 
O=C1C=C(CCl)C(=O)C=C1CCl | 104% |  |  | inhibition in vivo at 10 mg/kg (Mus musculus [5]): 4%
CC(=O)OCC1=CC(=O)C=CC1=O |  |  | 63% | inhibition in vivo at 4 mg/kg (B16 [6]): 31%; Increase in life-span (Mus musculus [7]): Did nto increase significantly; Increase in life-span (Mus musculus [8]): Did nto increase significantly; Increase in life-span (Mus musculus [9]): Did nto increase significantly; Increase in life-span (Mus musculus [10]): Did nto increase significantly; T/C (Mus musculus [4]): 142%; T/C (Mus musculus [11]): 144%
O=C1C=CC(=O)C(COC(=O)CCC(=O)O)=C1 | 164% | 27% | 19% | T/C (B16 [12]): 130%; T/C (Mus musculus [4]): 115%; Inhibition (B16 [2]): 32%
O=C1C=C(CO)C(=O)C(CO)=C1 | 90% | 19% | 36% | T/C (Mus musculus [4]): 171%
O=C(O)CCC(=O)OCC1=CC(=O)C(CCC2=CC(=O)C(COC(=O)CCC(=O)O)=CC2=O)=CC1=O |  |  |  | T/C (Mus musculus [1]; 10 mg/kg): 123% and 106%
